pIC50: −log10 of the molar value. The source made the active and inactive calls. The calls are words filed in the database; no cut-off is given here.
Tests used:
[1] = tested on: HL-60; assay: Antiproliferative activity against human HL60 cells after 72 hrs by MTT assay; format: functional, cell-based; details: HL-60, 72 h
How it was run: (§1)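 Cancer lines kept in RPMI-1640 with 10% foetal bovine serum, 2 mM glutamine, penicillin/streptomycin, 37 °C, 5% CO₂. Seeded at 0.7 × 10⁵ cells/well (adherent) or 0.3 × 10⁶ cells/mL (suspension). After 24 h, compounds in DMSO added at 0.048–25 µg/mL for 72 h. Medium then replaced with 0.5 mg/mL MTT for 3 h. Formazan dissolved in DMSO, absorbance read at 595 nm.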

[2] = tested on: SF-295; assay: Antiproliferative activity against human SF295 cells after 72 hrs by MTT assay; format: functional, cell-based; details: SF-295, 72 h; how it was run: as §1
[3] = tested on: Nucleic Acid; assay: Binding affinity to calf thymus dsDNA in biosensor assessed as oxidation of exposed bases at 10^-4 M by differential pulse voltametry; format: nucleic-acid assay; details: Bos taurus
How it was run: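 Glassy carbon electrode polished with alumina, then pretreated by five cyclic scans 0 to +1.4 V in acetate buffer pH 4.5. Electrode coated with a dsDNA gel layer, then 20 µL of 10⁻⁴ M ethanolic compound added with drying. DPV in acetate buffer from 0 to 1.4 V: pulse amplitude 50 mV, pulse width 70 ms, step 2 mV, scan rate 5 mV/s, 25 °C. An untreated dsDNA electrode served as blank.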

[4] = tested on: Nucleic Acid; assay: Binding affinity to calf thymus ssDNA in solution assessed as oxidation of exposed bases at 10^-4 M by differential pulse voltametry; format: nucleic-acid assay; details: Bos taurus
How it was run: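 ssDNA made by dissolving dsDNA (3.0 mg/mL) in 1 M HCl with heating for 1 h. Compound was incorporated into a carbon paste electrode; blank paste contained ethanol only. DPV at pH 4.5 in ssDNA solution (1.0 × 10⁻⁴ M): equilibration 5 s, step 2 mV, pulse amplitude 50 mV, scan rate 5 mV/s.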

[5] = Haemolysis in mouse erythrocytes at 200 ug/mL after 30 mins by spectrophotometry; format: ADME, cell-based; details: erythrocyte, 0.5 h
How it was run: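 Mouse erythrocytes used as a 2% suspension in 0.85% NaCl with 10 mM CaCl₂. Compounds tested across 1.5–200 µg/mL with 1% Triton X-100 as positive control. Incubated 30 min at room temperature, then centrifuged. Released haemoglobin in the supernatant measured at 540 nm.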

[6] = tested on: OVCAR-8; assay: Antiproliferative activity against human OVCAR8 cells after 72 hrs by MTT assay; format: functional, cell-based; details: OVCAR-8, 72 h; how it was run: as §1
[7] = tested on: MDA-MB-435; assay: Antiproliferative activity against human MDA-MB-435 cells after 72 hrs by MTT assay; format: functional, cell-based; details: MDA-MB-435, 72 h; how it was run: as §1
[8] = tested on: PBMC; assay: Cytotoxicity against human PBMC after 72 hrs by alamar blue assay; format: cell-based
How it was run: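 PBMC isolated from heparinised blood of healthy non-smoking donors by Ficoll-Hypaque density gradient. Cultured in RPMI-1640 with 20% FBS, glutamine, antibiotics and 2% phytohaemagglutinin at 37 °C, 5% CO₂. Plated at 3 × 10⁵ cells/mL; compounds in DMSO added at 0.048–25 µg/mL after 24 h, 72 h exposure. Alamar blue (resazurin) added 24 h before the end; absorbance read at 570 and 595 nm. IC50 by nonlinear regression.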

[9] = tested on: V79; assay: Cytotoxicity against chinese hamster V79 cells after 72 hrs by MTT assay; format: cell-based; details: Cricetulus griseus, V79, 72 h
How it was run: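 V79 Chinese hamster lung fibroblasts grown in MEM with Earle's salts, 10% foetal bovine serum, 2 mM glutamine, penicillin/streptomycin, 37 °C, 5% CO₂. Seeded at 0.7 × 10⁵ cells/well. Compounds in DMSO added at 0.048–25 µg/mL after 24 h and left 72 h. MTT 0.5 mg/mL for 3 h, formazan in DMSO read at 595 nm. IC50 by nonlinear regression, two experiments in duplicate.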

[10] = tested on: HCT-15; assay: Antiproliferative activity against human HCT15 cells after 72 hrs by MTT assay; format: functional, cell-based; details: HCT-15, 72 h; how it was run: as §1
[11] = tested on: V79; assay: Selectivity ratio of IC50 for chinese hamster V79 cells to IC50 for human SF295 cells
[12] = tested on: PC-3; assay: Antiproliferative activity against human PC3 cells after 72 hrs by MTT assay; format: functional, cell-based; details: PC-3, 72 h; how it was run: as §1
[13] = tested on: MX1; assay: Antiproliferative activity against human MX1 cells after 72 hrs by MTT assay; format: functional, cell-based; details: MX1, 72 h; how it was run: as §1
[14] = tested on: K562; assay: Antiproliferative activity against human K562 cells after 72 hrs by MTT assay; format: functional, cell-based; details: K562, 72 h; how it was run: as §1
[15] = tested on: MDA-MB-231; assay: Antiproliferative activity against human MDA-MB-231 cells after 72 hrs by MTT assay; format: functional, cell-based; details: MDA-MB-231, 72 h; how it was run: as §1
[16] = tested on: DU-145; assay: Antiproliferative activity against human DU145 cells after 72 hrs by MTT assay; format: functional, cell-based; details: DU-145, 72 h; how it was run: as §1
[17] = tested on: COLO 205; assay: Antiproliferative activity against human COLO205 cells after 72 hrs by MTT assay; format: functional, cell-based; details: COLO 205, 72 h; how it was run: as §1
[18] = tested on: Hs-578T; assay: Antiproliferative activity against human Hs578T cells after 72 hrs by MTT assay; format: functional, cell-based; how it was run: as §1
[19] = tested on: SW-620; assay: Antiproliferative activity against human SW620 cells after 72 hrs by MTT assay; format: functional, cell-based; details: SW-620, 72 h; how it was run: as §1
[20] = tested on: UACC-62; assay: Antiproliferative activity against human UACC62 cells after 72 hrs by MTT assay; format: functional, cell-based; details: UACC-62, 72 h; how it was run: as §1
[21] = tested on: CCRF-CEM; assay: Antiproliferative activity against human CEM cells after 72 hrs by MTT assay; format: functional, cell-based; how it was run: as §1
[22] = tested on: HCT-8; assay: Antiproliferative activity against human HCT8 cells after 72 hrs by MTT assay; format: functional, cell-based; details: HCT-8, 72 h; how it was run: as §1
[23] = tested on: LNCaP; assay: Cytotoxicity against human LNCAP cells after 24 hrs by MTT assay; format: functional, cell-based
[24] = tested on: PC-3; assay: Cytotoxicity against human PC3 cells after 24 hrs by MTT assay; format: functional, cell-based; details: PC-3, 24 h

pIC50 [1]	Activity [3]	Activity [4]	pIC50 [6]	pIC50 [7]	pIC50 [10]	pIC50 [12]	pIC50 [14]	pIC50 [16]	pIC50 [17]	pIC50 [19]	pIC50 [21]	pIC50 [22]	Structure (SMILES)	pIC50 [2]	Activity [5]	pIC50 [8]	pIC50 [9]	Ratio IC50 [11]	pIC50 [20]	further results
5.39	Active	Active	4.63										CCOC(=O)/C(C#N)=C/c1c2ccccc2nc2ccccc12	4.26	Non-toxic					
< 4.22	Active	Active	4.71	4.81	4.53	4.75	< 4.22	< 4.22	4.33	4.57	< 4.22	5.13	Cc1ccc(CN2C(=O)S/C(=C\c3c4ccccc4nc4ccccc34)C2=O)cc1	5.11	Non-toxic	< 4.22	4.55	3.7	4.68	pIC50 [13]: < 4.22; pIC50 [15]: < 4.22; pIC50 [18]: < 4.22
													Cc1c(C)c2c(c(C)c1O)CCC(C)(COc1ccc(CC3SC(=O)NC3=O)cc1)O2 (stereo unspecified) [TROGLITAZONE]							pIC50 [23]: 4.66; pIC50 [24]: 4.52
													Cc1c(C)c2c(c(C)c1O)CCC(C)(COc1ccc(/C=C3/SC(=O)NC3=O)cc1)O2 (stereo unspecified)							pIC50 [23]: 4.85; pIC50 [24]: 4.70
< 4.22	Active	Active	5.03	4.85	4.24	4.57	< 4.22		4.64	4.50	< 4.22	5.25	O=C1SC(=Cc2c3ccccc3nc3ccccc23)C(=O)N1Cc1ccc(F)cc1 (mixture of isomers)	5.25	Non-toxic	< 4.22	4.49	5.9	5.02	
7.10			5.85		6.52	5.48		6.52	5.96	6.52		6.52	COc1cc(NS(C)(=O)=O)ccc1Nc1c2ccccc2nc2ccccc12 [AMSACRINE]	6.30		4.66	5.24			
< 4.24	Active	Active	5.24	4.65	4.67	4.89	< 4.24	5.02	5.20	4.70	< 4.24	5.08	O=C1S/C(=C\c2c3ccccc3nc3ccccc23)C(=O)N1Cc1ccc(Cl)cc1	5.24	Non-toxic	< 4.24	4.75	3.1	4.54	pIC50 [13]: < 4.24; pIC50 [15]: < 4.24; pIC50 [18]: < 4.24
< 4.28	Active	Active	4.43	4.59	4.70	5.07	< 4.28		< 4.28	4.45	< 4.28	4.95	O=C1SC(=Cc2c3ccccc3nc3ccccc23)C(=O)N1Cc1ccc(Br)cc1 (mixture of isomers)	5.14	Non-toxic	< 4.28	4.65	3.1	4.29	

From ChEMBL document CHEMBL2034918, “Synthesis and cytotoxic activity of new acridine-thiazolidine derivatives” (Bioorg Med Chem, 2012)
